The source of these data is ChEMBL document CHEMBL1154907, “Synthesis and preclinical evaluations of 2-(2-fluorophenyl)-6,7-methylenedioxyquinolin-4-one monosodium phosphate (CHM-1-P-Na) as a potent antitumor agent” (J Med Chem, 2010).

The subject of one data set is ACHN. Put plainly: Growth inhibition of human ACHN cells by SRB assay. The class given is functional. The method in brief:
(§1)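 Human cancer cell panel; five concentrations from 10^-4 to 10^-8 M; growth measured by sulforhodamine B colorimetric method; GI50, TGI and LC50 derived from computer-analysed dose-response curves.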
(In general: Sulforhodamine B stains cellular protein and so reports cell mass.)

The target of data set [1] is Cathepsin S (Homo sapiens) (UniProt P25774). Nature of the data set: Inhibition of human cathepsin S at 10 uM by enzyme assay. The method in brief: (§2)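 Commercial spectrum screen of enzyme assays under standard protocols; percent inhibition tested at 10 μM; IC50 determined for targets showing significant inhibition at that concentration; SEM given where multiple independent determinations.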

In a further data set the test system is MDA-MB-231. Put plainly: Growth inhibition of human MDA-MB-231 cells by SRB assay. The format is functional. The method in brief: as §1
The next data set has as its target MAO-A (Homo sapiens, UniProt P21397). Nature of the data set: Inhibition of human MAO-A at 10 uM by enzyme assay. The method in brief: as §2

Cathepsin S (Homo sapiens), sequence (P25774 115-331 limits assumed): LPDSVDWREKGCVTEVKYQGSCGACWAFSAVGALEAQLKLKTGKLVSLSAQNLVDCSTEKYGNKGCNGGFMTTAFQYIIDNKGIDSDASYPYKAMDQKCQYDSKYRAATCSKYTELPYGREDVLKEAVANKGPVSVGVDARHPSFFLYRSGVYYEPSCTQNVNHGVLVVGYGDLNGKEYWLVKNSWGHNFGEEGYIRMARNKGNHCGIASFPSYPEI
MAO-A, sequence (P21397 whole entry): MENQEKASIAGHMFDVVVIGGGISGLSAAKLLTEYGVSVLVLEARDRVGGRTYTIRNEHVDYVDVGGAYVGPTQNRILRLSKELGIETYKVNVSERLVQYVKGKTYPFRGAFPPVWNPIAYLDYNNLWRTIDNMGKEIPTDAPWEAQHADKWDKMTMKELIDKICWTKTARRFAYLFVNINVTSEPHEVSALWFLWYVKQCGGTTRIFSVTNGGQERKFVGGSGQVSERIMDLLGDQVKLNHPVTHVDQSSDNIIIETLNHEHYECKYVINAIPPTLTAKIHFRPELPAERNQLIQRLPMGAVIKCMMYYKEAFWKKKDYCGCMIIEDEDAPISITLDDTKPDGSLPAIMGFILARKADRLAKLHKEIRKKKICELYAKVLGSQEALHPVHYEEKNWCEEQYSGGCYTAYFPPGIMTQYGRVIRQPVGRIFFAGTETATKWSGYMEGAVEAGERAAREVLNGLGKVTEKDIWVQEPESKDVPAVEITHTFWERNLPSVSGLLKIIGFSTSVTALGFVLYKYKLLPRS

In the case of `O=c1cc(-c2ccccc2F)[nH]c2cc3c(cc12)OCO3`, the results for the GI50 in the data set with ACHN and with MDA-MB-231 (MDA-MB-231) were 0.389 µM and 0.155 µM, respectively. Also, the CC50 with ACHN (read-out: pLC50 (converted)) is more than 100 µM; in the data set with MDA-MB-231 (MDA-MB-231, read-out: pLC50 (converted)), more than 100 µM. Besides, the TGI in the data set on ACHN (read-out: pTGI) is more than 100 µM; with MDA-MB-231 (MDA-MB-231, read-out: pTGI (converted)), 52.5 µM. The molecule also returned an inhibition in data set [1] of 1%. The molecule also showed an inhibition at 10 µM against MAO-A of 52%.

In general, GI50 refers to the concentration at which growth is held to half of that of the control. A higher GI50 goes with less potent growth inhibition. What is called inhibition is the change of the read-out against control, counted positive when it falls. Lower therefore signals a weak effect.
